ChEMBL document CHEMBL1154423, “Activity of colistin against heteroresistant Acinetobacter baumannii and emergence of resistance in an in vitro pharmacokinetic/pharmacodynamic model” (Antimicrob Agents Chemother, 2007)

How the values were obtained:
[1] = Cmax in in vitro PK/PD model at loading dose of 0.30 mg and maintenance dose of 0.23 mg dosed at 8 hrs intervals; format: ADME, organism-based; design: dose 0.3 mg
[2] = Cmax in in vitro PK/PD model at loading dose of 0.45 mg and maintenance dose of 0.39 mg dosed at 12 hrs intervals; format: ADME, organism-based; design: dose 0.45 mg
[3] = Cmax in in vitro PK/PD model at loading dose of 0.90 mg and maintenance dose of 0.89 mg dosed at 24 hrs intervals; format: ADME, organism-based; design: dose 0.9 mg
Acinetobacter baumannii [4] = assay: Antibacterial activity against Acinetobacter baumannii ATCC 19606 assessed as AUBC (0 to 72 hrs) normalized to log10CFU/ml in in vitro PK/PD model at loading dose of 0.90 mg and maintenance dose of 0.89 mg dosed at 24 hrs intervals; format: functional, organism-based
Summary of the method: (§1)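 One-compartment in vitro PK/PD model at 37°C. Cation-adjusted Mueller-Hinton broth was pumped from a reservoir into the central compartment, with an early-log-phase inoculum of about 10^6 CFU/ml. Colistin sulfate simulated human colistin PK. Intermittent regimens were dosed into the central compartment; for the continuous regimen, colistin was spiked into the reservoir broth. Viable counts were by spiral plating over 0–72 h, AUBC0-72 normalized to log10 CFU/ml at t=0, n=3.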

Acinetobacter baumannii [5] = assay: Antibacterial activity against Acinetobacter baumannii isolate 6 assessed as AUBC (0 to 72 hrs) normalized to log10CFU/ml in in vitro PK/PD model at loading dose of 0.30 mg and maintenance dose of 0.23 mg dosed at 8 hrs intervals; format: functional, organism-based; summary of the method: as §1
Acinetobacter baumannii [6] = assay: Antibacterial activity against Acinetobacter baumannii isolate 6 assessed as AUBC (0 to 72 hrs) normalized to log10CFU/ml in in vitro PK/PD model at loading dose of 0.45 mg and maintenance dose of 0.39 mg dosed at 12 hrs intervals; format: functional, organism-based; summary of the method: as §1
Acinetobacter baumannii [7] = assay: Antimicrobial activity against gentamicin and ciprofloxacin resistant Acinetobacter baumannii ATCC 19606; format: functional, organism-based
Acinetobacter baumannii [8] = assay: Antibacterial activity against Acinetobacter baumannii ATCC 19606 assessed as AUBC (0 to 72 hrs) normalized to log10CFU/ml in in vitro PK/PD model at continuous maintenance dose of 4.5 ug/ml; format: functional, organism-based; summary of the method: as §1
Acinetobacter baumannii [9] = assay: Antibacterial activity against Acinetobacter baumannii isolate 6 assessed as AUBC (0 to 72 hrs) normalized to log10CFU/ml in in vitro PK/PD model at loading dose of 0.90 mg and maintenance dose of 0.89 mg dosed at 24 hrs intervals; format: functional, organism-based; summary of the method: as §1
Acinetobacter baumannii [10] = assay: Antibacterial activity against Acinetobacter baumannii isolate 6 assessed as AUBC (0 to 72 hrs) normalized to log10CFU/ml in in vitro PK/PD model at continuous maintenance dose of 4.5 ug/ml; format: functional, organism-based; summary of the method: as §1
Acinetobacter baumannii [11] = assay: Antimicrobial activity against Ceftazidime resistant Acinetobacter baumannii isolate 6; format: functional, organism-based
Acinetobacter baumannii [12] = assay: Antibacterial activity against Acinetobacter baumannii ATCC 19606 assessed as AUBC (0 to 72 hrs) normalized to log10CFU/ml in in vitro PK/PD model at loading dose of 0.45 mg and maintenance dose of 0.39 mg dosed at 12 hrs intervals; format: functional, organism-based; summary of the method: as §1
Acinetobacter baumannii [13] = assay: Antibacterial activity against Acinetobacter baumannii ATCC 19606 assessed as AUBC (0 to 72 hrs) normalized to log10CFU/ml in in vitro PK/PD model at loading dose of 0.30 mg and maintenance dose of 0.23 mg dosed at 8 hrs intervals; format: functional, organism-based; summary of the method: as §1

Cmax [1] [ng/mL]	Cmax [2] [ng/mL]	Cmax [3] [ng/mL]	Sequence	AUBC (Acinetobacter baumannii [4]) [log10CFU/ml]	AUBC (Acinetobacter baumannii [5]) [log10CFU/ml]	AUBC (Acinetobacter baumannii [6]) [log10CFU/ml]	MIC (Acinetobacter baumannii [7]) [µg/mL]	AUBC (Acinetobacter baumannii [8]) [log10CFU/ml]	AUBC (Acinetobacter baumannii [9]) [log10CFU/ml]	AUBC (Acinetobacter baumannii [10]) [log10CFU/ml]	MIC (Acinetobacter baumannii [11]) [µg/mL]	AUBC (Acinetobacter baumannii [12]) [log10CFU/ml]	AUBC (Acinetobacter baumannii [13]) [log10CFU/ml]
3000	4500	9000	COLISTIN [listing 1 of 2 here]										
			COLISTIN [listing 2 of 2 here]	67	68	64.9	1	72.7	58.5	65.6	1	68.5	68.5
